Reference: ChEMBL document CHEMBL4842397, “Macrocyclization as a Source of Desired Polypharmacology. Discovery of Triple PI3K/mTOR/PIM Inhibitors” (ACS Med Chem Lett, 2021)
pEC50, pIC50, pKi: −log10 of the molar value. One block for each compound: values may come before it.

Key:
[1] = target: Serine/threonine-protein kinase pim-1 (Homo sapiens, UniProt P11309); assay: Inhibition of human PIM1 using ARKRRRHPSGPPTA as substrate measured after 1.5 hrs by ADP hunter plus assay
[2] = target: Serine/threonine-protein kinase mTOR (Homo sapiens, UniProt P42345); assay: Inhibition of mTOR (unknown origin) by LanthaScreen assay
[3] = target: Phosphatidylinositol 4,5-bisphosphate 3-kinase catalytic subunit alpha isoform (Homo sapiens, UniProt P42336); assay: Inhibition of PI3Kalpha (unknown origin) by ADP-Glo assay
Chain of Phosphatidylinositol 4,5-bisphosphate 3-kinase catalytic subunit alpha isoform (P42336 whole entry, canonical isoform): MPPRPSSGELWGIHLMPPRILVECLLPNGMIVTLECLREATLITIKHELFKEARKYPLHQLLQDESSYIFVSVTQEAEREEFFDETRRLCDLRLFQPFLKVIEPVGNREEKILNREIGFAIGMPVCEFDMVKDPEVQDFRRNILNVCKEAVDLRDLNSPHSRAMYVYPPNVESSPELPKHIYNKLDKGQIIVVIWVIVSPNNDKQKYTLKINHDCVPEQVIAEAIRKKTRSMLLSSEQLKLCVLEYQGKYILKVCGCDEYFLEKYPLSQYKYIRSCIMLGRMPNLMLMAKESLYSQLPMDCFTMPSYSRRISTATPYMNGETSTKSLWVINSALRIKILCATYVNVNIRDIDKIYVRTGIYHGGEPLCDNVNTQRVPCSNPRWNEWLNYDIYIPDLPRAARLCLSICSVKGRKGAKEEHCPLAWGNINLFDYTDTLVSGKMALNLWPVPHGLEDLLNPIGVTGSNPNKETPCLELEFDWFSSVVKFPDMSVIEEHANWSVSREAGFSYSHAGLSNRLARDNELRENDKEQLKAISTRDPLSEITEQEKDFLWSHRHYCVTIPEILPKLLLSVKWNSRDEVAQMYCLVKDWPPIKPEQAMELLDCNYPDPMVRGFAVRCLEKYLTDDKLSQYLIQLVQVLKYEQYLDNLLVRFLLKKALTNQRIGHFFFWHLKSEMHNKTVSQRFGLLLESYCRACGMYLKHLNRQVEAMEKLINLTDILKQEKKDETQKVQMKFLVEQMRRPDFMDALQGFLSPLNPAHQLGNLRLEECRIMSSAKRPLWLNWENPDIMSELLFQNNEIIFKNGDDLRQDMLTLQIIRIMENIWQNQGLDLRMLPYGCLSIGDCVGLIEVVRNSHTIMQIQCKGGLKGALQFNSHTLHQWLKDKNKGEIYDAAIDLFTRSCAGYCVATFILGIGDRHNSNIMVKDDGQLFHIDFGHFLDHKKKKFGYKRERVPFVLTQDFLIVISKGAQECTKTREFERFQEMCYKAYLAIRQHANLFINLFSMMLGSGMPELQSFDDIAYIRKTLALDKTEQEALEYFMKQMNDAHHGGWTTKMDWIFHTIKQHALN

[4] = target: Serine/threonine-protein kinase PIM (Homo sapiens, UniProt P11309+Q9P1W9+Q86V86); assay: Inhibition of PIM in human MV4-11 cells assessed as BAD phosphorylation at Ser112 measured after over night incubation by lotting based cellular assay; type: cell-based
[5] = Clearance in BALB/c mouse at 0.7 mg/kg, iv; type: ADME, organism-based; conditions: in vivo
Summary of the method: (§1)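 Preliminary single-dose pharmacokinetics in BALB-C mice, given I.V. or P.O. Units: AUC h.ng/mL, T1/2 h, Cl L/h/kg, Vd L/kg, Cmax ng/mL, Tmax h. Bioavailability is the absorbed fraction at the doses tested.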

[6] = Half life in BALB/c mouse at 0.7 mg/kg, iv; type: ADME, organism-based; conditions: in vivo; summary of the method: as §1
[7] = Half life in BALB/c mouse at 5 mg/kg, po; type: ADME, organism-based; conditions: in vivo; summary of the method: as §1
[8] = Microsomal stability in human liver microsomes incubated for 30 mins by LC-MS/MS analysis; type: ADME, Microsome; conditions: read-out: Stabilty
[9] = AUClast in BALB/c mouse at 0.7 mg/kg, iv; type: ADME, organism-based; parameters: route intravenous, time 0 - last, dose 0.7 mg/kg; conditions: in vivo; summary of the method: as §1
[10] = target: PI3-kinase p110-delta/p85-alpha (Homo sapiens, UniProt O00329); assay: Inhibition of human PI3K p110delta/p85alpha by HTRF assay; type: protein-complex assay
Chain of PI3-kinase p110-delta/p85-alpha (P27986 whole entry, canonical isoform): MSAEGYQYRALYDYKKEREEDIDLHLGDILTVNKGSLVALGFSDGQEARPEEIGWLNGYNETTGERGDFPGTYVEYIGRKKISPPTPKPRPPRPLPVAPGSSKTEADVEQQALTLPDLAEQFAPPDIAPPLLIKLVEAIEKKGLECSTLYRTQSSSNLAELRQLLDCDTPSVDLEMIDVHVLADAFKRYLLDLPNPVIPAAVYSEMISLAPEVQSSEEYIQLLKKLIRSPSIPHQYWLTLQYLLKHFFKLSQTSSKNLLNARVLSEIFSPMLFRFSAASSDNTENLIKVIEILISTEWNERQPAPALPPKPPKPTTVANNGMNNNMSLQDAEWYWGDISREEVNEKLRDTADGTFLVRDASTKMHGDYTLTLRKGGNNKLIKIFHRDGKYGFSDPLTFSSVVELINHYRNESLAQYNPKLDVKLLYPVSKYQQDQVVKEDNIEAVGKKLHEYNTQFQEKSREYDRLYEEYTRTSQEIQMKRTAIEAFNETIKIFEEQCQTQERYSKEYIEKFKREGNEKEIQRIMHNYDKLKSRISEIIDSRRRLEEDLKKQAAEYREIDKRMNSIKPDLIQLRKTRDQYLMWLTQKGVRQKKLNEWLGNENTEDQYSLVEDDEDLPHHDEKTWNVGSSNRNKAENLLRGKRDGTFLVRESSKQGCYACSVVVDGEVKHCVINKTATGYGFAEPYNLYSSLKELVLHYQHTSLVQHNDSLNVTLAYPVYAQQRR
Chain of PI3-kinase p110-delta/p85-alpha (O00329 whole entry, canonical isoform): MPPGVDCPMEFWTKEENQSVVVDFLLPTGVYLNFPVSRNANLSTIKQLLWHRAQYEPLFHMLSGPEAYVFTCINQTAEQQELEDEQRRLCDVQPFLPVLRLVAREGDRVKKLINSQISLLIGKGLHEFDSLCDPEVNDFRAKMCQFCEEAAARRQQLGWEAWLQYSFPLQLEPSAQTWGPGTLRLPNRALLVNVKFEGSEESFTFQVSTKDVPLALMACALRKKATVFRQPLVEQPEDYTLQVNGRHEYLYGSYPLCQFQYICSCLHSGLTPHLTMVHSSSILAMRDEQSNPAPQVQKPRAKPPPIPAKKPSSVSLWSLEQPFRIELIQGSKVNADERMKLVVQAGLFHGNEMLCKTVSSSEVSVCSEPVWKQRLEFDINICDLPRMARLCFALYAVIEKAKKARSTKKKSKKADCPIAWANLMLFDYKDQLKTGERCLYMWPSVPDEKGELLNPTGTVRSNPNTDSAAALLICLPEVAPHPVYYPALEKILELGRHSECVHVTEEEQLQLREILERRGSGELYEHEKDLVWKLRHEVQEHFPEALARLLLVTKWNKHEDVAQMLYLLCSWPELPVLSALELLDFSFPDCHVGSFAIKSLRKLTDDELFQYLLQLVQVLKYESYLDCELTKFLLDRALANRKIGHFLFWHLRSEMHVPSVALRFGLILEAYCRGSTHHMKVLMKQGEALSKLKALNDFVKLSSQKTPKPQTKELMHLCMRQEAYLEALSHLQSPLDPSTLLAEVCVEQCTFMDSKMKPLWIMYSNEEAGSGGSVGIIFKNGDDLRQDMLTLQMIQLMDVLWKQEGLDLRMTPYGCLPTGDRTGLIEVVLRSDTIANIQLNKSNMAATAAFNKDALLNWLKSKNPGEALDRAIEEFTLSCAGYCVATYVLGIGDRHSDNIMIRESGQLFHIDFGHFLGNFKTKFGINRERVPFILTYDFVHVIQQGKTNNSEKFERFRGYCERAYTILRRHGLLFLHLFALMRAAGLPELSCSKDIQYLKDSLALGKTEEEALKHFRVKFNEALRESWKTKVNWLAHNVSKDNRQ
Summary of the method: (§2)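 Ki from an HTRF assay on each PI3K isoform, reported in nM as the average of two independent experiments.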

[11] = target: PI3-kinase p110-alpha/p85-alpha (Homo sapiens, UniProt P42336); assay: Inhibition of human PI3K p110alpha/p85alpha by HTRF assay; type: protein-complex assay; summary of the method: as §2
Chain of PI3-kinase p110-alpha/p85-alpha (P27986 whole entry): as the sequence (P27986 whole entry, canonical isoform) above
Chain of PI3-kinase p110-alpha/p85-alpha (P42336 whole entry): as the sequence (P42336 whole entry, canonical isoform) above

[12] = target: Serine/threonine-protein kinase pim-3 (Homo sapiens, UniProt Q86V86); assay: Inhibition of PIM3 (unknown origin) using ARKRRRHPSGPPTA as peptide substrate by ADP Hunter Plus assay
[13] = target: Voltage-gated inwardly rectifying potassium channel KCNH2 (Homo sapiens, UniProt Q12809); assay: Inhibition of human ERG at < 30 uM
[14] = target: PI3K/mTOR (Homo sapiens); assay: Inhibition of PI3K/mTOR in human MV4-11 cells assessed as Akt phosphorylation at Ser473 measured after over night incubation by lotting based cellular assay
[15] = target: Serine/threonine-protein kinase pim-2 (Homo sapiens, UniProt Q9P1W9); assay: Inhibition of PIM2 (unknown origin) using ARKRRRHPSGPPTA as peptide substrate by ADP Hunter Plus assay
Chain of Serine/threonine-protein kinase pim-2 (Q9P1W9 whole entry): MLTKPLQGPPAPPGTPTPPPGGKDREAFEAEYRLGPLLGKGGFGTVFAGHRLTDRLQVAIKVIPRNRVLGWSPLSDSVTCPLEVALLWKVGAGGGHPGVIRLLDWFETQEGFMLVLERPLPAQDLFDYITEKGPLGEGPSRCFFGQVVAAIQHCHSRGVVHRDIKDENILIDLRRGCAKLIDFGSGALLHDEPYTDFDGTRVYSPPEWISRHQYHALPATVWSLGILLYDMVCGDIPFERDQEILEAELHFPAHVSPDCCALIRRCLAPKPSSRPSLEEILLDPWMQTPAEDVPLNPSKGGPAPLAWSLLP

[16] = Oral bioavailability in BALB/c mouse at 5 mg/kg; type: ADME, organism-based; conditions: in vivo; summary of the method: as §1
[17] = Volume of distribution at steady state in BALB/c mouse at 0.7 mg/kg, iv; type: ADME, organism-based; conditions: in vivo, read-out: Vdss; summary of the method: as §1
[18] = AUClast in BALB/c mouse at 5 mg/kg, po; type: ADME, organism-based; parameters: route oral, time 0 - last, dose 5 mg/kg; conditions: in vivo; summary of the method: as §1
[19] = Cmax in BALB/c mouse at 5 mg/kg, po; type: ADME, organism-based; parameters: route oral, dose 5 mg/kg; conditions: in vivo; summary of the method: as §1
[20] = target: PI3K p110 beta/p85 alpha (Homo sapiens, UniProt P42338); assay: Inhibition of human PI3K p110beta/p85alpha by HTRF assay; type: protein-complex assay; summary of the method: as §2
[21] = Tmax in BALB/c mouse at 5 mg/kg, po; type: ADME, organism-based; conditions: in vivo; summary of the method: as §1
[22] = target: Phosphatidylinositol 4,5-bisphosphate 3-kinase catalytic subunit gamma isoform (Homo sapiens, UniProt P48736); assay: Inhibition of human PI3Kgamma by HTRF assay; summary of the method: as §2
Chain of Phosphatidylinositol 4,5-bisphosphate 3-kinase catalytic subunit gamma isoform (P48736 whole entry, canonical isoform): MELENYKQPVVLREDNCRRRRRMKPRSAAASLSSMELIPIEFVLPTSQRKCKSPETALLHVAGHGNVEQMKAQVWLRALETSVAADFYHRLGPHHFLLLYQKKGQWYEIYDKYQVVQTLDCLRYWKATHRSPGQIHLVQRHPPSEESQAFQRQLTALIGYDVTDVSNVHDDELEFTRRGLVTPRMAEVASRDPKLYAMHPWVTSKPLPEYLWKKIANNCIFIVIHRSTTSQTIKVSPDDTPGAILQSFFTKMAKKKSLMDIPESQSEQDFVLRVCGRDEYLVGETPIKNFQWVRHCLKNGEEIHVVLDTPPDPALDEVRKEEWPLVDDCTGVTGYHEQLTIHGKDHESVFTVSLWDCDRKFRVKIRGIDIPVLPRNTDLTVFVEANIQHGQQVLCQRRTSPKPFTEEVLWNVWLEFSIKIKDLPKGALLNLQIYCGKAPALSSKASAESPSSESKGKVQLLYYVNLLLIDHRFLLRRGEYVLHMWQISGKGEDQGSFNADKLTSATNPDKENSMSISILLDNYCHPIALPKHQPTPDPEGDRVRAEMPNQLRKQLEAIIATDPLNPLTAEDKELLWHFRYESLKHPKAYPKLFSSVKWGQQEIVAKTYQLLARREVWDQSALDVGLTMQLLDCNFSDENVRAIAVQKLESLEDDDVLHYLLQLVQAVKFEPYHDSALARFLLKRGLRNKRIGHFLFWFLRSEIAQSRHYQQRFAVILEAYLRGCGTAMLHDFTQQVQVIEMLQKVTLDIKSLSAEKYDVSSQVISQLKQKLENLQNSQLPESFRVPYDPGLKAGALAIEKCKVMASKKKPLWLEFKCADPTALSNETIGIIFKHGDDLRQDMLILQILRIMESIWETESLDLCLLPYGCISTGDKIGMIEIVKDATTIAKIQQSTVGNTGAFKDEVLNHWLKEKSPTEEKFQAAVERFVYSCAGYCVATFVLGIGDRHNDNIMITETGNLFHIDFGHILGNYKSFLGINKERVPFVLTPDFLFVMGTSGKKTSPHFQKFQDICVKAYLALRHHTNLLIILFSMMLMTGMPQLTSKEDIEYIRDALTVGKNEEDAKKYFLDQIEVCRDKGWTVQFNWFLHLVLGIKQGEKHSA

[23] = Microsomal stability in mouse liver microsomes incubated for 30 mins by LC-MS/MS analysis; type: ADME, Microsome; conditions: read-out: Stabilty
[24] = AUClast in BALB/c mouse at 10 mg/kg, po; type: ADME, organism-based; parameters: time 0 - last, route oral, dose 10 mg/kg; conditions: in vivo; summary of the method: as §1
[25] = Half life in BALB/c mouse at 1 mg/kg, iv; type: ADME, organism-based; conditions: in vivo; summary of the method: as §1
[26] = Half life in BALB/c mouse at 10 mg/kg, po; type: ADME, organism-based; conditions: in vivo; summary of the method: as §1
[27] = Tmax in BALB/c mouse at 10 mg/kg, po; type: ADME, organism-based; conditions: in vivo; summary of the method: as §1
[28] = Clearance in BALB/c mouse at 1 mg/kg, iv; type: ADME, organism-based; conditions: in vivo; summary of the method: as §1
[29] = Microsomal stability in rat liver microsomes incubated for 30 mins by LC-MS/MS analysis; type: ADME, Microsome; conditions: read-out: Stabilty
[30] = target: Cytochrome P450 2C9 (Homo sapiens, UniProt P11712); assay: Inhibition of CYP2C9 (unknown origin); type: ADME
[31] = Oral bioavailability in BALB/c mouse at 10 mg/kg; type: ADME, organism-based; conditions: in vivo; summary of the method: as §1
[32] = AUClast in BALB/c mouse at 1 mg/kg, iv; type: ADME, organism-based; parameters: route intravenous, time 0 - last, dose 1 mg/kg; conditions: in vivo; summary of the method: as §1
[33] = Volume of distribution at steady state in BALB/c mouse at 1 mg/kg, iv; type: ADME, organism-based; conditions: in vivo; summary of the method: as §1

Chain of Serine/threonine-protein kinase pim-1 (P11309 whole entry): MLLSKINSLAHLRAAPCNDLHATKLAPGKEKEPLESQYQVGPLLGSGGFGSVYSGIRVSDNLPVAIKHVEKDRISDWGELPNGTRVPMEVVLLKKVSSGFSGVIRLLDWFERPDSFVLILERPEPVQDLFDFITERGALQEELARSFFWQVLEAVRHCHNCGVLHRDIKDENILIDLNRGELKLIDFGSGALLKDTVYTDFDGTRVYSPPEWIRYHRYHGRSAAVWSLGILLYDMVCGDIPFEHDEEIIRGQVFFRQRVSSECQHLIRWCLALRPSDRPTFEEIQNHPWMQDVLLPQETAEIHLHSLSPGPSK

- pIC50 [1]: 7.88
- pIC50 [2]: < 5.00
- pIC50 [3]: 7.54
Compound: COc1ncc2cc1NS(=O)(=O)c1cccc(c1)C(=O)NCc1csc(c1)-c1ncnc3c1SC2=C3

- pIC50 [1]: 6.19
- pIC50 [2]: < 5.00
- pIC50 [3]: 7.30
Compound: COc1ncc2cc1NS(=O)(=O)c1cccc(c1)C(=O)NCc1cc(ccn1)-c1ncnc3c1SC2=C3

- pIC50 [1]: 7.36
- pIC50 [2]: < 5.00
- pIC50 [3]: 8.13
Compound: COc1ncc2cc1NS(=O)(=O)c1cccc(c1)C(=O)NCC1=C(C)C=C(S1)c1ncnc3c1SC2=C3

- pIC50 [1]: < 5.00
- pIC50 [2]: < 6.00
- pIC50 [3]: 7.44
Compound: COc1ncc(-c2sc3c(-c4cccs4)ncnc3c2C)cc1NS(=O)(=O)c1ccccc1

- pIC50 [1]: 6.55
- pIC50 [2]: < 5.00
- pIC50 [3]: 7.78
Compound: COc1ncc2cc1NS(=O)(=O)c1cccc(c1)C(=O)NCc1cccc(c1)-c1ncnc3c1SC2=C3

- pIC50 [1]: < 5.00
- pIC50 [2]: 6.22
- pIC50 [3]: 8.17
Compound: CNC(=O)c1cccc(S(=O)(=O)Nc2cc(-c3sc4c(-c5cccs5)ncnc4c3C)cnc2OC)c1

- pIC50 [1]: < 5.00
- pIC50 [2]: 7.09
- pIC50 [3]: 8.48
Compound: COc1ncc(-c2sc3c(-c4ccc(CNC=O)s4)ncnc3c2C)cc1NS(=O)(=O)c1ccccc1

- pIC50 [1]: 7.89
- pIC50 [2]: 5.24
- pIC50 [3]: 7.77
Compound: COc1ncc2cc1NS(=O)(=O)c1cccc(c1)C(=O)NCC1=CC=C(S1)c1ncnc3c1SC2=C3

- pEC50 [4]: 7.47
- remaining at 0.5 h [23]: 90%
- AUC(0-t) [24]: 58200 ng·h/mL
- half-life [25]: 3.66 h
- half-life [26]: 23.4 h
- remaining at 0.5 h [8]: > 98%
- Tmax [27]: 0.25 h
- clearance [28]: 1 mL/min/kg
- remaining at 0.5 h [29]: 87%
- pKi [10]: 10.10
- pKi [11]: 9.60
- pIC50 [12]: 8.36
- pIC50 [1]: 7.74
- pIC50 [2]: 6.86
- pIC50 [3]: 9.64
- EC50 [14]: < 1 nM
- pIC50 [15]: 7.88
- pIC50 [30]: 5.34
- bioavailability [31]: 35.1%
- AUC(0-t) [32]: 16600 ng·h/mL
- Vd [33]: 0.31 L/kg
- pKi [20]: 9.43
- pKi [22]: 9.36
Compound: COc1ncc2cc1NS(=O)(=O)c1cccc(c1)C(=O)NCC1=CC=C(S1)c1ncnc3c1SC2=C3C
- inhibition (INH) [13]: Not Active

- pIC50 [1]: 6.61
- pIC50 [2]: < 5.00
- pIC50 [3]: 6.42
Compound: COc1ncc2cc1NS(=O)(=O)c1cccc(c1)C(=O)NCC1=CC=C(O1)c1ncnc3c1SC2=C3

- pIC50 [1]: 6.59
- pIC50 [2]: < 5.00
- pIC50 [3]: 7.23
Compound: COc1ncc2cc1NS(=O)(=O)c1cccc(c1)C(=O)NCCn1cc(cn1)-c1ncnc3c1SC2=C3

- pIC50 [1]: 6.81
- pIC50 [2]: < 5.00
- pIC50 [3]: 7.86
Compound: COc1ncc2cc1NS(=O)(=O)c1cccc(c1)C(=O)NCc1cc(cs1)-c1ncnc3c1SC2=C3

Further lines, the compound ahead of its results:

Compound: COc1ncc2cc1NS(=O)(=O)c1cccc(c1)C(=O)NC[C@@H]1CCN(C1)c1ncnc3c1SC2=C3C
- pIC50 [1]: 6.91
- pIC50 [2]: < 5.00
- pIC50 [3]: 8.51

Compound: COc1ncc2cc1NS(=O)(=O)c1ccc(F)c(c1)C(=O)NCC1=CC=C(S1)c1ncnc3c1SC2=C3
- pIC50 [1]: 7.84
- pIC50 [2]: 5.68
- pIC50 [3]: 8.20

Compound: COc1ncc2cc1NS(=O)(=O)c1ccc(F)c(c1)C(=O)NCC1=CC=C(S1)c1ncnc3c1SC2=C3C
- EC50 [4]: 60 nM
- clearance [5]: 1.05 mL/min/kg
- half-life [6]: 2.96 h
- half-life [7]: 14.6 h
- remaining at 0.5 h [8]: > 98%
- AUC(0-t) [9]: 11200 ng·h/mL
- pKi [10]: 9.89
- pKi [11]: 9.57
- pIC50 [12]: 8.24
- inhibition (INH) [13]: Not Active
- pIC50 [1]: 7.65
- pIC50 [2]: 7.13
- pIC50 [3]: 9.89
- EC50 [14]: < 1 nM
- pIC50 [15]: 8.09
- bioavailability [16]: 124%
- Vd [17]: 0.26 L/kg
- AUC(0-t) [18]: 99100 ng·h/mL
- Cmax [19]: 9370 ng/mL
- pKi [20]: 9.51
- Tmax [21]: 5 h
- pKi [22]: 9.77

Compound: COc1ncc2cc1NS(=O)(=O)c1cccc(c1)C(=O)NCCn1cc(cn1)-c1ncnc3c1SC2=C3C
- pIC50 [1]: 6.75
- pIC50 [2]: 6.70
- pIC50 [3]: 9.37

Compound: COc1ncc2cc1NS(=O)(=O)c1cccc(c1)C(=O)NCc1nc(cs1)-c1ncnc3c1SC2=C3
- pIC50 [1]: < 5.00
- pIC50 [2]: < 5.00
- pIC50 [3]: 6.91

Compound: COc1ncc2cc1NS(=O)(=O)c1cccc(c1)C(=O)NC[C@@H]1CN(CCO1)c1ncnc3c1SC2=C3C
- pIC50 [1]: 7.41
- pIC50 [2]: 5.69
- pIC50 [3]: 9.18

Compound: COc1ncc2cc1NS(=O)(=O)c1cccc(c1)C(=O)NC[C@H]1CCN(C1)c1ncnc3c1SC2=C3C
- pIC50 [1]: 7.36
- pIC50 [2]: < 5.00
- pIC50 [3]: 8.50

Compound: COc1ccc2cc1C(=O)NCC1=CC=C(S1)c1ncnc3c1SC(=C3)c1cnc(OC)c(c1)NS2(=O)=O
- pIC50 [1]: 7.18
- pIC50 [2]: 5.25
- pIC50 [3]: 8.16

Compound: COc1ncc2cc1NS(=O)(=O)c1cccc(c1)C(=O)NCc1cncc(c1)-c1ncnc3c1SC2=C3C
- pIC50 [1]: 7.37
- pIC50 [2]: 6.76
- pIC50 [3]: 7.72

Compound: COc1ncc2cc1NS(=O)(=O)c1cccc(c1)C(=O)NCc1cncc(c1)-c1ncnc3c1SC2=C3
- pIC50 [1]: 7.34
- pIC50 [2]: < 5.00
- pIC50 [3]: 7.13

Compound: COc1ncc2cc1NS(=O)(=O)c1ccc(Cl)c(c1)C(=O)NCC1=CC=C(S1)c1ncnc3c1SC2=C3
- pIC50 [1]: 7.96
- pIC50 [2]: < 5.00
- pIC50 [3]: 8.20
